Published values pooled from the literature.
Protocols differ between the studies behind these lines.
DHODH: Dihydroorotate dehydrogenase (quinone), mitochondrial (DHODH, Homo sapiens, UniProt Q02127)
PSMB8: Proteasome subunit beta type-8 (PSMB8, Homo sapiens, UniProt P28062)
TYMS: Thymidylate synthase (TYMS, Homo sapiens, UniProt P04818)
DYRK1B: Dual specificity tyrosine-phosphorylation-regulated kinase 1B (DYRK1B, Homo sapiens, UniProt Q9Y463)
EPHA7: Ephrin type-A receptor 7 (EPHA7, Homo sapiens, UniProt Q15375)

| target | test | setting | IC50 | SMILES |
| --- | --- | --- | --- | --- |
| Alpha-1D adrenergic receptor (ADRA1D, Homo sapiens, UniProt P25100) | ligand displacement, radioligand |  | > 30 µM | CCOCc1nc(O)c(-c2nnc(Cc3ccc(Cl)cn3)o2)c(O)c1-c1c(OC)cccc1OC |
| DHODH | enzyme activity, inhibitor |  | > 10 µM | CCCN(C)Cc1cc(-c2[nH]c3cccc(F)c3c(=O)c2C)ccc1Cc1ccc(OC(F)(F)F)cc1 |
| PSMB8 | enzyme activity, inhibitor | lysate | > 10 µM | COC1CCC(C[C@H](NC(=O)[C@H](CC(C)C)NC(=O)c2cnc(C)s2)C(=O)N[C@H](/C=C/S(C)(=O)=O)Cc2ccc(CN)cc2)CC1 (some centres unmarked) |
| Transcriptional enhancer factor TEF-4 (TEAD2, Homo sapiens, UniProt Q15562) | enzyme activity, inhibitor |  | 0.71 µM | O=C(CSc1ncn[nH]1)Nc1ccc(C23CC4CC(CC(C4)C2)C3)cc1 |
| Histone acetyltransferase KAT7 (KAT7, Homo sapiens, UniProt O95251) | enzyme activity, inhibitor, radiometric |  | > 100 µM | COc1ccc(S(=O)(=O)ON=C2C=C(C)C(=O)C(C)=C2)cc1 |
| UDP-glucuronosyltransferase 1A1 (UGT1A1, Homo sapiens, UniProt P22309) | enzyme activity, inhibitor | 90 min | 11.3 µM | CC(C)=CCC[C@@H](C)c1ccc(C)c(O)c1 |
| PSMB8 | enzyme activity, inhibitor | lysate | 1.3 µM | CC(C)C[C@H](NC(=O)[C@H](CC(C)C)NC(=O)[C@H](Cc1ccccc1)NC(=O)CN=[N+]=[N-])C(=O)N[C@H](/C=C/S(C)(=O)=O)Cc1ccc(CN)cc1 |
| Ribosomal protein S6 kinase beta-1 (RPS6KB1, Homo sapiens, UniProt P23443) | enzyme activity, inhibitor |  | 0.0335 µM | CC/C(=N\NC(=O)C(C)Nc1ccccc1)c1ccc(O)c(C)c1O (centres unmarked) |
| Prostaglandin G/H synthase 2 (PTGS2, Homo sapiens, UniProt P35354) | enzyme activity, inhibitor |  | 0.07 µM | CS(=O)(=O)c1ccc(-c2nc3ccccn3c2Nc2ccccc2)cc1 |
| DHODH | enzyme activity, inhibitor, absorbance |  | 18 µM | Cc1nc(Nc2ccc(C(F)(F)F)cc2)c2c(C(F)(F)F)noc2n1 |
| TYMS | enzyme activity, inhibitor |  | 67 µM | Nc1nc(N)c2nc(CNc3ccc(C(=O)N4CCC(C(=O)O)CC4)cc3)cnc2n1 |
| PSMB8 | enzyme activity, inhibitor | lysate | 1.83 µM | CC(C)C[C@H](NC(=O)c1cc(Cl)ccc1Cl)C(=O)N[C@@H](CC(C)C)C(=O)N[C@H](/C=C/S(C)(=O)=O)Cc1ccc(CN)cc1 |
| DYRK1B | enzyme activity, inhibitor |  | > 10 µM | CCOc1ccc2c(-c3cc(C)nc(Nc4cc(OC)cc(C(F)(F)F)c4)n3)cnn2n1 |
| TYMS | enzyme activity, inhibitor |  | 74 µM | CCOC(=O)C1CCN(C(=O)c2ccc(N(C)Cc3cnc4nc(N)nc(N)c4n3)cc2)CC1 |
| EPHA7 | enzyme activity, inhibitor, radiometric |  | 0.143 µM | Cc1ccc(NC(=O)c2ccc(C)c(C(F)(F)F)c2)cc1C#Cc1nn(C2CCC(O)CC2)c2ncnc(N)c12 (centres unmarked) |
| DYRK1B | enzyme activity, inhibitor, FRET |  | 0.35 µM | COC[C@@H](C)NC1CCC(Nc2cc(-c3cccc(NCC4(C#N)CCOCC4)n3)c(Cl)cn2)CC1 (some centres unmarked) |

| target | test | setting | IC50 | SMILES |
| --- | --- | --- | --- | --- |
| Caspase-7 (CASP7, Homo sapiens, UniProt P55210) | enzyme activity, inhibitor |  | 0.00175 µM | CC(=O)N[C@@H](CC(=O)O)C(=O)N[C@@H](CCC(=O)O)C(=O)N[C@H](C(=O)N[C@H](C=O)CC(=O)O)C(C)C |
| PSMB8 | enzyme activity, inhibitor | lysate | > 10 µM | CC(C)C[C@H](NC(=O)c1ccc(-c2ccccc2)nc1)C(=O)N[C@@H](CC(C)C)C(=O)N[C@H](/C=C/S(C)(=O)=O)Cc1ccc(CN)cc1 |
| Multidrug resistance-associated protein 1 (ABCC1, Homo sapiens, UniProt P33527) | transporter uptake, inhibitor, radiometric | cell membranes | 12.3 µM | C=C1/C(=C\C=C2/CCC[C@]3(C)[C@@H]([C@H](C)/C=C/[C@@H](O)C4CC4)CC[C@@H]23)C[C@@H](O)C[C@@H]1O |
| DHODH | enzyme activity, inhibitor, absorbance |  | > 100 µM | Cc1nc(Nc2ccc(S(F)(F)(F)(F)F)cc2)c2c(C(F)(F)F)noc2n1 |
| PSMB8 | enzyme activity, inhibitor | lysate | 3.98 µM | COc1ccc(C[C@H](NC(=O)[C@H](C)NC(=O)CN2CCOCC2)C(=O)N[C@@H](CC2CCC(OC)CC2)C(=O)[C@@]2(C)CO2)cc1 (some centres unmarked) |
| Serum paraoxonase/arylesterase 1 (PON1, Homo sapiens, UniProt P27169) | enzyme activity, inhibitor |  | 4.4 µM | Oc1ccc2ccccc2n1 |
| Dual specificity tyrosine-phosphorylation-regulated kinase 1A (DYRK1A, Homo sapiens, UniProt Q13627) | enzyme activity, inhibitor |  | 0.807 µM | CN1CCN(c2ccc(Nc3ncc4cc(C#N)c(=O)n(C5CCCC5)c4n3)cc2)CC1 |
| EPHA7 | enzyme activity, inhibitor, radiometric |  | 0.379 µM | CCn1ncc2c1-c1cnc(N)c(c1)O[C@H](C)c1cc(F)ccc1-c1nn(C)nc1C2 |
| DHODH | enzyme activity, inhibitor, absorbance |  | > 50 µM | Cc1nc(Nc2ccc(C)c(Cl)c2)c2c(C)noc2n1 |
| PSMB8 | enzyme activity, inhibitor | lysate | > 10 µM | Cc1ncc(C(=O)N[C@@H](CC2CCC(C3CCCCC3)CC2)C(=O)N[C@@H](CC(C)C)C(=O)N[C@H](/C=C/S(C)(=O)=O)Cc2ccc(CN)cc2)s1 (some centres unmarked) |
| TYMS | enzyme activity, inhibitor |  | 42 µM | NC(=O)C1CCN(C(=O)c2ccc(NCc3cnc4nc(N)nc(N)c4n3)cc2)CC1 |
| PSMB8 | enzyme activity, inhibitor | lysate | 3.14 µM | Cc1ncc(C(=O)N[C@H](C(=O)N[C@@H](CC(C)C)C(=O)N[C@H](/C=C/S(C)(=O)=O)Cc2ccc(CN)cc2)C2CCCCC2)s1 |
| Proteasome subunit beta type-8, chymotrypsin-like site (PSMB8, Homo sapiens, UniProt P28062) | enzyme activity, inhibitor |  | > 100 µM | O=c1c2cc(Br)c(Br)n2cc2n1CCC2 |
| Lysosomal acid glucosylceramidase (GBA1, Homo sapiens, UniProt P04062, R534H) | enzyme activity, inhibitor |  | 19 µM | Oc1ccc(Cl)cc1Nc1nc(NCC2CCCO2)c2ccccc2n1 (centres unmarked) |
| PSMB8 | enzyme activity, inhibitor | lysate | 0.555 µM | Cc1ncc(C(=O)N[C@@H](CC2CCCC3CCCCC32)C(=O)N[C@@H](CC(C)C)C(=O)N[C@H](/C=C/S(C)(=O)=O)Cc2ccc(CN)cc2)s1 (some centres unmarked) |
| Protein arginine N-methyltransferase 7 (PRMT7, Homo sapiens, UniProt Q9NVM4) | enzyme activity, inhibitor, radiometric |  | < 2.4 µM | Nc1ncnc2c1ncn2[C@@H]1O[C@H](CSCCNC(=O)NCc2ccccc2)[C@@H](O)[C@H]1O |
